In test [1] the target is Sodium-dependent serotonin transporter (Homo sapiens, UniProt P31645). Description: Displacement of [3H]-citalopram from human SERT expressed in HEK293 cell membrane. Type of test: cell membranes. A digest of the protocol: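 Competition binding on membranes of HEK-293 cells stably expressing SERT cDNA. [3H]citalopram fixed at 1 nM final, with a range of drug concentrations. Buffer Tris.HCl 50 mM, pH 7.4, NaCl 100 mM. Incubation 2 h at 0–4 °C, started by adding membranes. Rapid filtration through PEI-soaked GF/B filters, then scintillation counting. Nonspecific binding defined with 10 μM fluoxetine. IC50 reported as mean ± SEM of ≥3 experiments, each in triplicate.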
Chain of Sodium-dependent serotonin transporter (P31645 whole entry): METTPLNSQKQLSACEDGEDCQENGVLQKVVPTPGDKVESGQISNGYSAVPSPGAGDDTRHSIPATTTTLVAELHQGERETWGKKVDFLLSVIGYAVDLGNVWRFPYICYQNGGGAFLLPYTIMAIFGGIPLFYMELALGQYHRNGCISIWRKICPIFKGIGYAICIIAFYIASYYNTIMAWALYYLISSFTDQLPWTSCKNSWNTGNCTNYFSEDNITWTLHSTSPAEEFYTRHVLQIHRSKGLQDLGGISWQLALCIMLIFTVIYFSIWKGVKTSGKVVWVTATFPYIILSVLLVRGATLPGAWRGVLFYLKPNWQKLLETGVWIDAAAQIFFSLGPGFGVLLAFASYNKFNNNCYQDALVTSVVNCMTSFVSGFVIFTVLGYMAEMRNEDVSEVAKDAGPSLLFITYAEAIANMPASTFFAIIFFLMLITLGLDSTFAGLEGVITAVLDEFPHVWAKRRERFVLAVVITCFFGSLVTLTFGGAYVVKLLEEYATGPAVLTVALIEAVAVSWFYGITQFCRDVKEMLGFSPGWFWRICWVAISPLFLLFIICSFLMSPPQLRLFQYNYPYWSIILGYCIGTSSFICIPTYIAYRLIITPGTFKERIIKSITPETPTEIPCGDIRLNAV
In general terms: Loss of bound radioactivity is the signal in a displacement assay; it reports binding, not function.

Test [2] concerns the target Sodium-dependent dopamine transporter (Homo sapiens, UniProt Q01959). The experiment in a line: Displacement of [3H]WIN-35428 from human DAT expressed in transfected cell membrane. The test is classed as cell membranes. A digest of the protocol:
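Membranes from transfected cells stably expressing hDAT, labelled with [3H]WIN35,428 at 4 nM final, with serial drug dilutions made from DMSO stocks. Buffer Tris.HCl 50 mM, pH 7.4, NaCl 100 mM. Incubated 1 h at 22 °C. Filtered over 0.1% PEI-presoaked GF/B filters and counted. Nonspecific binding defined with 100 μM (-)-cocaine. IC50 reported as mean ± SEM of ≥3 experiments, each in triplicate.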

Structures are written as SMILES.

Chain of Sodium-dependent dopamine transporter (Q01959 whole entry): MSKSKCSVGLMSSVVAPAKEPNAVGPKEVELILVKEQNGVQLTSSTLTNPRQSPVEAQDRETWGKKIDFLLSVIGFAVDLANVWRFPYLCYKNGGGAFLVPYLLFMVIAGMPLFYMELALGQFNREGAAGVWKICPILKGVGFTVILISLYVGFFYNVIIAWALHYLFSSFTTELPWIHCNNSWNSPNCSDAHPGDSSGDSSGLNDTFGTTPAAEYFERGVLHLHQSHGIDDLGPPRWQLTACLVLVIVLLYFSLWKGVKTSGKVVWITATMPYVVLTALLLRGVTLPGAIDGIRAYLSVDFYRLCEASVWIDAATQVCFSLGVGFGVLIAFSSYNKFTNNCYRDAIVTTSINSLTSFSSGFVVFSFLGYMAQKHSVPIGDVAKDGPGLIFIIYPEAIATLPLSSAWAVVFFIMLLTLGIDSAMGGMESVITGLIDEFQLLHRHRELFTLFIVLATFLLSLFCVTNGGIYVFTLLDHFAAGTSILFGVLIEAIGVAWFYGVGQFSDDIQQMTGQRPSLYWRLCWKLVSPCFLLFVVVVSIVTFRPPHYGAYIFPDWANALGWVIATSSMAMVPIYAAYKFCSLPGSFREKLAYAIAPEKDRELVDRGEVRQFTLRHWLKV

As to `CN1C2CCC1[C@@H](COC(=O)CCCCCCCCCCC(=O)OC[C@@H]1C3CCC(C[C@@H]1c1ccc(Cl)c(Cl)c1)N3C)[C@@H](c1ccc(Cl)c(Cl)c1)C2`, the IC50 in test [1] amounted to 140 nM; in test [2], 115 nM.
On to `CN1C2CC[C@@H]1[C@@H](COC(=O)CCC(=O)OC[C@H]1[C@@H](c3ccc(Cl)c(Cl)c3)CC3CC[C@H]1O3)[C@@H](c1ccc(Cl)c(Cl)c1)C2`, for which the IC50 was 405 nM in test [1] and 67 nM in test [2].
Take `COC(=O)[C@@H]1C2CCC(C[C@@H]1c1ccc(Cl)c(Cl)c1)O2` (stereo not given in full): the IC50 in test [1] is 4.7 nM; in test [2], 3.3 nM.
In test [1], `COC(=O)[C@@H]1C2CCC(C[C@@H]1c1ccc(Cl)c(Cl)c1)N2C` (stereo not given in full) had an IC50 of 2.5 nM.
Consider `CN1C2CC[C@@H]1[C@@H](COC(=O)CCC(=O)OC[C@@H]1C3CCC(C[C@@H]1c1ccc(Cl)c(Cl)c1)S3)[C@@H](c1ccc(Cl)c(Cl)c1)C2`, for which the IC50 in test [1] amounted to 593 nM; in test [2], 55 nM.
Take `O=C(CCC(=O)OC[C@@H]1C2CCC(C[C@@H]1c1ccc(Cl)c(Cl)c1)S2)OC[C@@H]1C2CCC(C[C@@H]1c1ccc(Cl)c(Cl)c1)S2`: the IC50 in test [1] came to 2200 nM; in test [2], 1540 nM.
The matching figures for `COC(=O)[C@@H]1C2CCC(C[C@@H]1c1ccc(Cl)c(Cl)c1)S2` (stereo not given in full): 3 nM and 2 nM.
In the case of `CN1C2CCC1[C@@H](COC(=O)CCCCC(=O)OC[C@@H]1C3CCC(C[C@@H]1c1ccc(Cl)c(Cl)c1)N3C)[C@@H](c1ccc(Cl)c(Cl)c1)C2`, the values for the 50% inhibitory concentration (IC50) in test [1] and in test [2] were 56 nM and 28 nM, respectively.
For `CCCCCCC(=O)OC[C@H]1[C@@H](c2ccc(Cl)c(Cl)c2)CC2CC[C@H]1N2C`, in that order: 53 nM and 8 nM.
For the compound `O=C(CCC(=O)OC[C@@H]1C2CCC(C[C@@H]1c1ccc(Cl)c(Cl)c1)S2)OC[C@@H]1C2CCC(C[C@@H]1c1ccc(Cl)c(Cl)c1)O2` (stereo not given in full), the IC50 was found to be 992 nM in test [1] and 2960 nM in test [2].
`CN1C2CCC1[C@@H](COC(=O)CCC(=O)OC[C@@H]1C3CCC(C[C@@H]1c1ccc(Cl)c(Cl)c1)N3C)[C@@H](c1ccc(Cl)c(Cl)c1)C2`: the IC50 was 106 nM in test [1] and 12 nM in test [2].
For the compound `CN1C2CCC1[C@@H](COC(=O)CCCCCCC(=O)OC[C@@H]1C3CCC(C[C@@H]1c1ccc(Cl)c(Cl)c1)N3C)[C@@H](c1ccc(Cl)c(Cl)c1)C2`, the values for the IC50 in test [1] and in test [2] were 31 nM and 11 nM, respectively.
The matching figures for `CN1C2CCC1[C@@H](COC(=O)CCCCCCCCC(=O)OC[C@@H]1C3CCC(C[C@@H]1c1ccc(Cl)c(Cl)c1)N3C)[C@@H](c1ccc(Cl)c(Cl)c1)C2`: 17 nM and 31 nM.

For orientation: IC50 means the concentration that inhibits the measured activity by half. Low readings indicate greater potency, high ones weaker potency.
